Source: ChEMBL document CHEMBL2390828, “Synthesis and biological characterization of spiro[2H-(1,3)-benzoxazine-2,4'-piperidine] based histone deacetylase inhibitors” (Eur J Med Chem, 2013)

Columns and labels:
[1] = biological target: Voltage-gated inwardly rectifying potassium channel KCNH2 (Homo sapiens, UniProt Q12809); assay: Displacement of [3H]astemizole from human ERG channel transfected in HEK293 cells after 60 mins by liquid scintillation counting analysis; assay type: cell-based
Histone deacetylase 2 = Histone deacetylase 2 (Homo sapiens, UniProt Q92769); assay: Inhibition of HDAC2 (unknown origin)
Histone deacetylase 2, sequence (Q92769 whole entry): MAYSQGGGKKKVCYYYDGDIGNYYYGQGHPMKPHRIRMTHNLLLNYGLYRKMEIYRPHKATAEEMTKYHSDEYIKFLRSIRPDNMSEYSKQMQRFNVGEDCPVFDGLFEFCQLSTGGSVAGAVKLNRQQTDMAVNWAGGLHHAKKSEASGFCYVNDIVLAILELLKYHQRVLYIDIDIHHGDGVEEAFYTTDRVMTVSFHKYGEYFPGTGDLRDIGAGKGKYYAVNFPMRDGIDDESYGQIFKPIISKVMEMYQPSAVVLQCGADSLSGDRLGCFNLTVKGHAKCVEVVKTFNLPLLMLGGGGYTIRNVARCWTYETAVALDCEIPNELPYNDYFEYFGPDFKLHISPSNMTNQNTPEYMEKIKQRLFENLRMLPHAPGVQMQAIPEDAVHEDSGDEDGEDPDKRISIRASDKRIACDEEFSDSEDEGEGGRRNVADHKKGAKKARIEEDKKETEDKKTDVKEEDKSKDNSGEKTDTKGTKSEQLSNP

[2] = Oral bioavailability in CD1 mouse at 15 mg/kg; details: in vivo
[3] = biological target: T1, Protein deacetylase HDAC6 (Homo sapiens, UniProt Q9UBN7); assay: Inhibition of HDAC6 (unknown origin)
T1 sequence (Q9UBN7 whole entry): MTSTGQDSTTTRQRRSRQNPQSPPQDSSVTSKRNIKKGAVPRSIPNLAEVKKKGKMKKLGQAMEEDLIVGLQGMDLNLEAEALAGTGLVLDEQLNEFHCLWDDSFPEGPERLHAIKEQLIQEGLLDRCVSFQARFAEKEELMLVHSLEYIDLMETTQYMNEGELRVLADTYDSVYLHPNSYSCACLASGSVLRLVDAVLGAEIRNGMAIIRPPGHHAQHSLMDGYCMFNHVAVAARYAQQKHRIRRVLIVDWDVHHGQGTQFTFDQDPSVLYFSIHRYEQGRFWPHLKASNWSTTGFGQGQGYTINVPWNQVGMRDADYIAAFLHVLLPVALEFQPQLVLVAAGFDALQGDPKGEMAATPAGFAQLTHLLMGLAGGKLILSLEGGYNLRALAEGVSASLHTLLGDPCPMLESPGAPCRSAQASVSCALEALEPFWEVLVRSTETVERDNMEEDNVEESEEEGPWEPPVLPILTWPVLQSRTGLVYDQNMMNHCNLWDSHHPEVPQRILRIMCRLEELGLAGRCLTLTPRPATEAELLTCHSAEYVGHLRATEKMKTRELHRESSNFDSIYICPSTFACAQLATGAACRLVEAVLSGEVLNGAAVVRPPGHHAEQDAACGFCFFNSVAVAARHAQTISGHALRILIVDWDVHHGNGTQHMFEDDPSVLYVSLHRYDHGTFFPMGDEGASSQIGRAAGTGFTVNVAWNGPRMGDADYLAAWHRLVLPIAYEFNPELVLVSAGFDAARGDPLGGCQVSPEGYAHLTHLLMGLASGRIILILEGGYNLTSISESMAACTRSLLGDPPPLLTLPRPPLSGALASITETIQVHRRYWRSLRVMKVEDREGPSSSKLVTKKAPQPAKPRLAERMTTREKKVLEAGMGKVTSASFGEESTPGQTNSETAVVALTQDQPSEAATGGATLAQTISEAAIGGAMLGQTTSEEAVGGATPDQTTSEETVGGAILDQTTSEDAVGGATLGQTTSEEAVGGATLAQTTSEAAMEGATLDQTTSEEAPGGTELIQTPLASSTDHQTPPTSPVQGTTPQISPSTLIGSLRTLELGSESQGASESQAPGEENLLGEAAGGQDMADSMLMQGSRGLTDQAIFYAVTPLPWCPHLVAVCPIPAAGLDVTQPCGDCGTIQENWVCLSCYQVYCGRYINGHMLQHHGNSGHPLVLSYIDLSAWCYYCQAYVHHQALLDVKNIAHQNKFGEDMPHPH

Histone deacetylase 3 = Histone deacetylase 3 (Homo sapiens, UniProt O15379); assay: Inhibition of HDAC3 (unknown origin)
Histone deacetylase 3, sequence (O15379 whole entry): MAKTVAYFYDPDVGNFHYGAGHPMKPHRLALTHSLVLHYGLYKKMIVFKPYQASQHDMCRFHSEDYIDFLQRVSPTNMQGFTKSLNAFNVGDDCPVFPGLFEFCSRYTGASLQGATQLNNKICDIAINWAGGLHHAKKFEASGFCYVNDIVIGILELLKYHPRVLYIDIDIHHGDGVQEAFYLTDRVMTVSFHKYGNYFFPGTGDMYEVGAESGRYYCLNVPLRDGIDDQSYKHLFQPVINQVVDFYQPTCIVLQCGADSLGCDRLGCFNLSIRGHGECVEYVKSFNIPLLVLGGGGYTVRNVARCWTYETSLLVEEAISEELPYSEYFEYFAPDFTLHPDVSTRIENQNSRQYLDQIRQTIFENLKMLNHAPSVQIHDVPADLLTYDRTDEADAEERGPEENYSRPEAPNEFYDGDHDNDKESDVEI

[4] = Metabolic stability in human liver microsomes after 30 mins by LC-MS/MS analysis; assay type: ADME, Microsome; details: read-out: Stability
Method in brief: (§1)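 Compounds were incubated with mouse or human liver microsomal preparation for 30 min at 37 °C. The reaction was stopped with CH3CN. Unmetabolized compound was quantified by LC-MS/MS in MRM mode and reported as percent remaining. Replicates n ≥ 2, mean values given.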

[5] = Metabolic stability in mouse liver microsomes after 30 mins by LC-MS/MS analysis; assay type: ADME, Microsome; details: read-out: Stability; method in brief: as §1
[6] = Permeability from apical to basolateral side across human Caco2 cells after 2 hrs by LC-MS analysis; assay type: ADME, cell-based; details: Caco-2, read-out: permeability
Mus musculus = assay: Cmax in CD1 mouse at 15 mg/kg, po; details: mouse, in vivo

Voltage-gated inwardly rectifying potassium channel KCNH2, sequence (Q12809 whole entry): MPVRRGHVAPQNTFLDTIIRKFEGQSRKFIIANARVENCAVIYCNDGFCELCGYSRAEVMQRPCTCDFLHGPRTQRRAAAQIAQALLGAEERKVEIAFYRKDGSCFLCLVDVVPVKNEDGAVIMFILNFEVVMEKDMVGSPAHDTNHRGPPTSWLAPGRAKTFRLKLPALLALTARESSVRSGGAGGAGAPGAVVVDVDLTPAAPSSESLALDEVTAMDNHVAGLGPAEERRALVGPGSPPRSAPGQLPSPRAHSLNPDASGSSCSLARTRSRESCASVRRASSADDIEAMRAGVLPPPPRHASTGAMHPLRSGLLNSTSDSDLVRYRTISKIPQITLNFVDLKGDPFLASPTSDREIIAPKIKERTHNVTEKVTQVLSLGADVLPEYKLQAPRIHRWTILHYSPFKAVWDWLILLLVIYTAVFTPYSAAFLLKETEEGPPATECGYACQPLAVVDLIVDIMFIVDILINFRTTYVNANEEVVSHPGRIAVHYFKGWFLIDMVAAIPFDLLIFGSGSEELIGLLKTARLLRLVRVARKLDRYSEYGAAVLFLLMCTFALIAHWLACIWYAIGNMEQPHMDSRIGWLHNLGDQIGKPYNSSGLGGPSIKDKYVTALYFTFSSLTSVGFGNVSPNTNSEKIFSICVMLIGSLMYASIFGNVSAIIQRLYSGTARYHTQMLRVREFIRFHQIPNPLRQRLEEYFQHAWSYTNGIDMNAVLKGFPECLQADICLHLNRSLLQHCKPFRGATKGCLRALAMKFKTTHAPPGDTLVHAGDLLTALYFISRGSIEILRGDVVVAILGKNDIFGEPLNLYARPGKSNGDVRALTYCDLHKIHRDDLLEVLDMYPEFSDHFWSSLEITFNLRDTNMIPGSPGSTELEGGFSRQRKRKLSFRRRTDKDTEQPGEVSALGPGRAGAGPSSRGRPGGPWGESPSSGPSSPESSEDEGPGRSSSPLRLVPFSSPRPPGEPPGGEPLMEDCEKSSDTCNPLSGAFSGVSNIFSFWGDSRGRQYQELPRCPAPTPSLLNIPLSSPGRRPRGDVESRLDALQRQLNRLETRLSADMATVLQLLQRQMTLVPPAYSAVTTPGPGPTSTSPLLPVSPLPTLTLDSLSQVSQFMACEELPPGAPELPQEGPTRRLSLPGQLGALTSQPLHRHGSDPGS

Structure (SMILES): O=C(/C=C/c1ccc2c(c1)C(=O)CC1(CCN(Cc3ccccc3)CC1)O2)NO
- IC50 [1]: 3810 nM
- IC50 (Histone deacetylase 2): 270 nM
- bioavailability [2]: 31.5%
- IC50 [3]: 103 nM
- IC50 (Histone deacetylase 3): 65 nM
- remaining at 0.5 h [4]: 55%
- remaining at 0.5 h [5]: 32%
- Papp A→B at 2 h [6]: 5.6 ×10⁻⁶ cm/s
- Cmax (Mus musculus): 823 nM
